The list is not random: actives were taken first. Their share in the collection is about 3.8%.
Kir21 inh – blocks the mouse Kir2.1 inward-rectifier potassium channel. P35561. HEK293-Kir2.1, FluxOR thallium flux fluorescence; hits give low values. B-score at 10 µM. 310,000 compounds, 0.85% hits. AID 1672;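 active = fluorescence ratio B-score at or below minus 3 SD of library scores, with starting-brightness B-score within 2 SD, cut at about -4.2 in these data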;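 also: channel flux triggered by added potassium and thallium sulfate stimulus; B-score of peak minus minimum fluorescence over baseline after thallium stimulus; more negative B-score means stronger Kir2.1 block with less thallium influx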
Target sequence (P35561 whole entry, looked up): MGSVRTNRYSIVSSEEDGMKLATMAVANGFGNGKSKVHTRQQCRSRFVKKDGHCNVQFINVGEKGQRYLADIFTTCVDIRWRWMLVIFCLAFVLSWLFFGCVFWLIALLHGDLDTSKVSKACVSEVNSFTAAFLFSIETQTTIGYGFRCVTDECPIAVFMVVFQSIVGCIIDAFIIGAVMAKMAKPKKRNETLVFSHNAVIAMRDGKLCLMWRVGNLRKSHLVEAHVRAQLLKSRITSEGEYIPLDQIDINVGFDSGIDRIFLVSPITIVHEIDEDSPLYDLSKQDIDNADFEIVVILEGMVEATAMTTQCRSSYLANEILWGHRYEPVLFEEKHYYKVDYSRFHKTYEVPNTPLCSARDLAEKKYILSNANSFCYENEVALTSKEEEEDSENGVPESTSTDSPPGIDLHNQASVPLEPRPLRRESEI
KCNK3 block – human KCNK3 channel inhibition, primary screen | O14649 | B-score at 10 µM | 340,000 compounds, 0.84% hits | CHO-KCNK3 thallium flux, FluxOR fluorescence; hits give low values;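 active = B-score under library mean minus 4 SD, starting fluorescence ratio at most library mean plus 5 SD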;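 also: more negative B-score means stronger inhibition of thallium flux through KCNK3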
KCNQ1 inh – inhibitors of human KCNQ1 potassium channel. P51787. CHO-K1 KCNQ1, FluxOR thallium flux fluorescence; hits give high values. B-score at 10 µM. 310,000 compounds, 1.3% hits. AID 2642;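 active = compounds whose thallium flux B-score, printed positive for inhibition, exceeds three library SD while starting fluorescence stays within three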;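 also: channel opened by potassium depolarization with thallium stimulus after 20 min compound exposure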
KCNQ1 act – potentiates or activates the human KCNQ1 potassium channel | B-score at 10 µM | AID 2648 | 310,000 compounds, 0.35% hits | CHO-K1 KCNQ1, thallium flux FluxOR fluorescence; hits give high values;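 active = fluorescence ratio B-score, a plate-corrected score, at least three library SD, with initial intensity B-score within 5 SD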
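Assay system: CHO-K1 cells stably expressing KCNQ1; Medium: assay buffer with matched DMSO; Also added: K+/Tl+ depolarizing stimulus; Dosing: single dose; Timing: dye 90 min, compound 20 min, room temperature; Measured by: kinetic FluxOR thallium fluorescence, 10-s 1-Hz baseline, 110-s post-stimulus read; Read-out: peak-minus-minimum fluorescence over initial fluorescence, negative-control normalized, B-scored.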
KCNK9 inh – inhibitors of human KCNK9 two-pore domain potassium channel; B-score at 10 µM; 310,000 compounds, 1.2% hits; HEK293 KCNK9, FluxOR thallium flux fluorescence; hits give low values; AID 488922; Q9NPC2;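 active = ratio B-score over 3 SD below the library mean, with starting fluorescence within 5 SD of its mean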;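 also: negative B-score means less thallium flux so channel inhibition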
hERG protect – compounds protecting human hERG from proarrhythmic drug block. 310,000 compounds, 0.51% hits. CHO-hERG, FluxOR thallium flux, dofetilide IC70 present. activation (rescue from dofetilide block), less the hit threshold, % at 10 µM;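 active = activation above the mean of controls blocked by dofetilide plus 5 SD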;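 also: thallium influx through hERG after potassium depolarization seen as dye fluorescence rise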
The depositor's hits bear a star; i = inactive; . = no result given.

SMILES | Kir21 inh | KCNK3 block | KCNQ1 inh | KCNQ1 act | KCNK9 inh | hERG protect
COc1ccc(N2C(=O)[C@@H]3[C@H](C2=O)[C@H](C(=O)c2ccc(OC(C)=O)cc2)N2N=CC=C[C@@H]32)cc1 | -4.8* | . | i | i | i | -11
COc1cc(C2NC(=S)NC(C)=C2C(=O)c2ccccc2)ccc1O (stereo not given) | -0.67 | i | i | i | i | -11
O=C(N/N=C/c1ccc(-c2ccccc2)o1)c1ccccc1O | 0.93 | i | i | 8* | i | 0
N#CCCN(C(=O)COC(=O)CCN=C1NS(=O)(=O)c2ccccc21)c1ccc(F)cc1 | -0.09 | i | i | i | i | -12
CC(C)(C)OC(=O)NCCc1nnc(SCc2ccccc2)o1 | -6.1* | i | i | i | i | -8
CC(C)c1ccccc1NC(=O)CNC(C)c1ccc(F)cc1 (stereo not given) | -5.5* | i | i | i | i | -12
O=C(Nc1ccccn1)c1ccc(Cl)c(S(=O)(=O)N2CCc3ccccc32)c1 | . | i | . | . | . | .
C=CCSC(=C(C#N)C#N)c1cc2c([nH]1)CCCC2 | -0.29 | i | 8* | i | i | -14
C=CCN(CC=C)C(=S)Nc1cc(Cl)ccc1OC | -0.34 | i | i | i | i | 1
COc1ccc(NC(=O)C2CCN(S(=O)(=O)c3cccc4nonc34)CC2)cc1 | -2.2 | i | i | i | i | -9
COc1ccc(CN2C(=O)c3ccccc3C(/C=N/OCc3ccc(Cl)cc3)C2=O)cc1 (stereo not given) | -0.49 | i | 7* | i | i | -13
CCOC(=O)c1sc2nc(C)[nH]c(=S)c2c1C | -0.05 | i | i | 40* | i | 1
CC(O)CNCCCOc1ccc(Cl)cc1C(C)(C)C (stereo not given) | -6.2* | i | i | i | i | -18
CC1C(=O)N2CCCc3cc(NS(=O)(=O)c4ccccc4)cc1c32 (stereo not given) | -0.47 | i | i | i | i | -8
CC(=O)c1cc(F)ccc1OCC(=O)N1CCCc2ccccc21 | -6.5* | i | i | i | i | -4
C=CCc1c(C)nc(-c2ccccc2)nc1N/N=C/c1ccccc1 | 0.41 | i | 6* | i | i | -12
Cc1cc(Cn2nc(C(=O)NCc3cccc(C(F)(F)F)c3)cc2-c2ccccc2)on1 | . | -9.7* | . | . | . | .
CCCOC(=O)c1cc(NC(=O)/C=C/c2ccccc2)ccc1O | -0.27 | . | i | i | -9.4* | -19
COc1ccc(C(C(=O)NCc2ccccc2)N(Cc2cccnc2)C(=O)c2snc(C(N)=O)c2N)cc1OC (stereo not given) | 1.9 | i | i | i | i | -21
CSc1ccccc1C(=O)OCC(=O)Nc1cccnc1Cl | . | i | . | . | . | .
COc1ccc(C(CCNCc2ccc(N(C)C)cc2)C(C)C)cc1 (stereo not given) | -5* | i | i | i | i | -16
CCOC(=O)/C(C)=N/NC(=O)c1cccc([N+](=O)[O-])c1 | -0.76 | i | i | i | i | 12*
Cc1[nH]c2ccccc2c1C1=CC(=O)C=CC1=O | . | -9.2* | . | . | . | .
CC(=O)C[C@H]1c2cc(C(F)(F)F)ccc2S(=O)(=O)N1C1CCCCC1 | -2.4 | i | i | 10* | i | -2
Fc1ccc(OCc2nc(-c3ccc(Br)o3)no2)c(F)c1 | -0.18 | i | i | i | i | -7
SMILES | Kir21 inh | KCNK3 block | KCNQ1 inh | KCNQ1 act | KCNK9 inh | hERG protect
CC(NC(=O)Nc1cccc([N+](=O)[O-])c1)(C(F)(F)F)C(F)(F)F | 0.58 | i | 12* | i | i | -22
COC(=O)COc1cc(OCC(=O)OC)c2c(-c3ccccc3)cc(=O)oc2c1 | -1.3 | i | i | i | i | -9
O=C(NC(=S)Nc1ccc(C(F)(F)F)cc1)c1csnn1 | 0.2 | i | i | 141* | i | 56*
O=C(Nc1nc2c(s1)CCCC2)c1cccnc1 | -0.68 | i | i | i | i | -12
CCOC(=O)N1CCC(NC(=O)CSc2cc(=O)n(CC)c3ccccc23)CC1 | -0.9 | i | i | i | -7.1* | -8
COc1cccc(Nc2nnc(SCc3cc([N+](=O)[O-])cc4c3OCOC4)s2)c1 | -1.6 | i | i | i | i | -14
O=C(NN(CC(O)COc1ccccc1)CC(O)COc1ccccc1)c1ccccc1 (stereo not given) | -0.54 | i | i | i | i | -13
Cc1cc(CN(C)C(=O)c2ccc3nc(Cc4ccccc4F)oc3c2)on1 | -1.5 | i | i | i | i | -9
CCCc1nc(SCC(=O)N2CCc3ccccc3C2)c2ccccc2n1 | -5.6* | i | i | i | i | -2
CNC(=O)c1ccc(NC(=O)CN2c3cccc4cccc(c34)S2(=O)=O)cc1 | 1.8 | i | i | i | i | 14*
Cn1c(NCc2ccc(Cl)cc2)nc2ccccc21 | -9.6* | i | i | i | i | -9
COCCCn1c(N)c(-c2nc3ccccc3n2C)c2nc3ccccc3nc21 | -1 | i | i | i | i | -30
CCC(=NN=C(CC)c1ccccc1O)c1ccccc1O | . | -9.9* | . | . | . | .
CC(C)CN(CC(C)C)S(=O)(=O)c1cc([N+](=O)[O-])ccc1N1CCCCCC1 | -2.2 | i | 7* | i | i | 0
CCOc1ccc(NS(=O)(=O)c2ccc(NC(=O)[C@@H]3CCCC[C@@H]3C(=O)O)cc2)cc1 | -3.2 | i | i | i | i | -6
CC(=O)NCCC(=O)Nc1ccc(C)c(F)c1 | -1.1 | i | i | i | i | 5.4*
CCCN1C(=O)/C(=C\C=C2\N(CC)c3ccccc3C2(C)C)SC1=S | -2.3 | i | 9* | i | i | -39
CC(C)c1c(C(=O)N/N=C2\CCc3ccccc32)nnn1-c1nonc1N | 1.2 | i | i | i | i | -9
CCCCNC(=O)Cn1c(=O)oc2cc(S(=O)(=O)N3CC(C)CC(C)C3)ccc21 (stereo not given) | 0.03 | i | i | i | i | -12
Cc1ccc(OCC(=O)Nc2ccccc2N2CCOCC2)c(C)c1 | -8.9* | i | i | i | i | -4
Cc1ccc(S(=O)(=O)c2nnn3c2nc(NC2CCN(Cc4ccccc4)CC2)c2ccccc23)cc1C | 0.36 | i | i | i | i | -22
COC(CNc1ccc([N+](=O)[O-])c(NCC(OC)OC)c1C#N)OC | 0.3 | i | i | i | i | -1
CCOc1cc2c(cc1OCC)CN(C(=O)c1cccc(S(=O)(=O)N3CCCC3)c1)CC2 | . | -9.9* | . | . | . | .
C#CCNC(=O)C1=C[C@@H](C2CC2)C[C@@H](OCc2ccc(CO)cc2)O1 | -6.5* | i | i | i | i | -7

Bioassay records: PubChem, Johns Hopkins Ion Channel Center
